DNA FID counter: counter-screen for HCV NS3 helicase inhibitors: DNA intercalator displacement; AID 1845; DNA fluorescent intercalator displacement, fluorescence; inhibition, % at 7.9 µM; 290,000 tested, 0.17% active; in the data active means inhibition above about 37%;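 further: 0% = vehicle and 100% = reference compound; higher means more ethidium bromide displaced from hairpin DNA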
EBNA-1 inhibitor: blocks EBNA-1 binding to DNA; EBNA-1 DNA binding, fluorescence polarization; inhibition, % at 14.8 µM; 300,000 tested, 0.34% active; AID 1950; in the data active means inhibition above about 28%
GRIN3A LBD mod: NR3A (human) ligand-binding domain modulation. NR3A LBD differential scanning fluorimetry, Tm shift; 0% = protein alone, 100% = glycine-bound protein. Tm shift relative to glycine control, % at 25 µM. 340,000 tested, 2.5% active;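 active means melting temperature shift of at least 10% of the positive control shift, at one fixed dose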
NS3 helicase inh: HCV NS3 helicase inhibition; inhibition, % at 10.9 µM; NS3 helicase DNA unwinding, Cy5 molecular beacon fluorescence; 290,000 tested, 0.56% active;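 active means inhibition above the mean of all tested compounds plus 3 SD, set per campaign, cut at about 35% in these data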;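 further: 0% = DMSO wells and 100% = thioflavine S control wells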
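Assay system: hepatitis C virus NS3 helicase domain fragment enzyme. Also added: annealed dual-labelled DNA beacon duplex, ATP-started. Timing: 1 h reaction at 25 °C, ATP-initiated. Technique: Cy5 fluorescence at 0 and 60 min, beacon hairpin quenching. Evaluation: % inhibition of unwinding. Replication: one well per compound.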
FGF22 binding: shifts melting point of recombinant human FGF22. Q9HCT0. recombinant FGF22 thermal shift, SYPRO orange fluorescence; percent of sucrose octasulfate shift, DMSO zero. AID 651658. 340,000 tested, 1.5% active. activity (Tm shift, normalised), % at 9.99 µM;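 active means mean Tm shift, scaled 0 neutral to 100 positive control, at about 1.3% or above, every replicate too, limit read from the data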
Target sequence (Q9HCT0 whole entry, looked up): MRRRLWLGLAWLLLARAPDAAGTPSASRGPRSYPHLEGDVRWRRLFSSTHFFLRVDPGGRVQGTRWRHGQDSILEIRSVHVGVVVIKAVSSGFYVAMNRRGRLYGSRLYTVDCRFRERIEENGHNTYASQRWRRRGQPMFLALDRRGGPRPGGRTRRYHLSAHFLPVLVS
ZTA counter: ZTA (EBV) inhibition in EBNA-1 counter-screen | ZTA-DNA binding, fluorescence polarization | 320,000 tested, 0.15% active | AID 2234 | P03206 | inhibition, % at 11 µM; in the data active means inhibition above about 33%
Target sequence (P03206 whole entry, looked up): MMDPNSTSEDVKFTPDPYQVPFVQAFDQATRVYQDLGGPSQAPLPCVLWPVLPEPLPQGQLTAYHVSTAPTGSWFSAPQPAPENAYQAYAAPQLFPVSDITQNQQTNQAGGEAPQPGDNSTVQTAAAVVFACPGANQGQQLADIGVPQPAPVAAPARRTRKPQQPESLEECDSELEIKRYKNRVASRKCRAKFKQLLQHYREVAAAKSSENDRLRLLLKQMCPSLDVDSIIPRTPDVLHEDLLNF
Zta DNA confirm: EBV ZTA DNA binding inhibition, confirmation; shares compounds with ZTA counter; 320 tested, 30% active; inhibition, % at 11.1 µM; AID 2361; Zta-ZRE DNA binding, fluorescence polarization;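 active means mean inhibition across triplicate runs above the hit threshold derived for the original primary screen, cut at about 33% in these data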;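 further: 0% = Zta with DMSO and 100% = wells lacking Zta protein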
EBNA1 counter: counter-screen for ZTA inhibitors: EBNA-1 DNA binding inhibition; shares compounds with ZTA counter; AID 2362; 320 tested, under 10 active; inhibition, % at 14.8 µM; fluorescence polarization; call rule not given here
* = called active by the depositor; . = no result shown. This is a sample that favours compounds with a hit; in the whole collection about 3.6% have one here.

SMILES | DNA FID counter | EBNA-1 inhibitor | GRIN3A LBD mod | NS3 helicase inh | FGF22 binding | ZTA counter | Zta DNA confirm | EBNA1 counter
C#CCOCCOCCOCCNc1nc(N2CCN(C(=O)CCCCCCCCCCNC(=O)Cn3cc(CCCCCN)nn3)CC2)nc(N2CCN(C(=O)CCCCCCCCCCNC(=O)Cn3cc(C[C@@H](C)O)nn3)CC2)n1 | . | 1.0 | 30.3* | . | . | 46.3* | 20.1 | -0.3
CO[C@H]1CN(C)C(=O)c2cc(NC(=O)Nc3ccc(F)cc3)ccc2OC[C@H](C)NC[C@H]1C | . | . | . | . | -0.1 | . | . | .
O=C(CCc1ccc(S(=O)(=O)NCCc2ccccc2)cc1)Nc1ccc2c(c1)OCO2 | -17.8 | 11.9 | -9.1 | -4.8 | 0.1 | -1.9 | . | .
C#CCOCCOCCOCCNc1nc(N2CCN(C(=O)CCCCCCCCCCNC(=O)[C@H](CCCCN)n3cc(CCO)nn3)CC2)nc(N2CCN(C(=O)CCCCCCCCCCNC(=O)[C@H](CCCCN)n3cc(C[C@@H](C)CC)nn3)CC2)n1 | . | 13.3 | 19.9* | . | . | 54.9* | 80.6* | 7.3
Cc1ccccc1NCC(=O)N/N=C/c1ccc([N+](=O)[O-])cc1 | 11.0 | 2.5 | -3.4 | -1.2 | . | -9.0 | . | .
O=c1[nH]c(-c2ccc(Cl)cc2)nc(=S)[nH]1 | -0.5 | 0.8 | -1.2 | -2.9 | 0.0 | 45.7* | 3.1 | -10.5
COc1ccc(C(=O)Nc2ccc(C(=O)Nc3cccnc3)cc2)cc1 | -15.7 | 11.2 | -6.6 | 1.7 | 0.0 | 52.2* | 23.1 | 6.6
Cc1ccn(CC(C)C(=O)O)n1 (configuration not stated) | 3.8 | -12.4 | -0.5 | -0.6 | 0.2 | 166.3* | 3.6 | 0.3
C[C@H](CO)N1C[C@H](C)[C@H](CN(C)Cc2ccc(C(=O)O)cc2)Oc2c(NS(=O)(=O)c3cn(C)cn3)cccc2C1=O | . | . | . | . | -0.2 | . | . | .
COc1ccc(OC)c(/C=N\NC(=O)c2ccc(-c3ccccc3)cc2)c1 | -34.0 | . | -0.9 | -3.2 | 0.1 | . | . | .
COc1ccc(NC(=O)Nc2ccccc2F)cc1 | 0.8 | 11.8 | 6.1 | 2.6 | 1.1 | -2.1 | . | .
COc1ccccc1NC(=O)COc1ccc(/C=N/NS(=O)(=O)c2ccc(C)cc2)cc1 | -10.9 | -18.1 | 4.8 | -14.4 | . | 0.4 | . | .
CCOC(=O)c1c(NC(=O)CSc2nnnn2-c2ccccc2OCC)sc2c1CC(C)(C)NC2(C)C | . | 7.2 | -0.4 | . | -0.2 | 9.3 | . | .
O=C(COc1ccc(S(=O)(=O)NC2CCCCC2)cc1Cl)NCC1CCCO1 (configuration not stated) | -34.3 | 3.6 | -1.9 | 3.4 | . | 151.9* | 12.1 | -0.1
O=C(CCc1ccccc1Cl)Nc1cc(S(=O)(=O)N2CCOCC2)ccc1N1CCCC1 | . | . | -2.2 | . | 0.1 | . | . | .
C#CCOCCOCCOCCNc1nc(N2CCN(C(=O)CCCCCCCCCCNC(=O)[C@@H](CCC(=O)O)n3cc(CCCCCN)nn3)CC2)nc(N2CCN(C(=O)CCCCCCCCCCNC(=O)[C@H](CCCCN)n3cc(C[C@@H](C)CC)nn3)CC2)n1 | . | -2.5 | -5.2 | . | . | 53.8* | -12.3 | -2.6
COCC(=O)N1[C@H](CO)[C@H](c2ccc(C#Cc3ccccc3F)cc2)[C@@H]1C#N | . | . | . | . | -0.1 | . | . | .
C#CCOCCOCCOCCNc1nc(N2CCN(C(=O)CCCCCCCCCCNC(=O)[C@H](CCCCN)n3cc(C[C@@H](C)CC)nn3)CC2)nc(N2CCN(C(=O)CCCCCCCCCCNC(=O)[C@@H]([C@H](C)O)n3cc(C)nn3)CC2)n1 | . | -1.2 | 11.5* | . | . | 49.6* | 32.9 | -7.6
CN(C)c1ccc(N/C=C/C(=O)c2ccc(F)cc2)cc1 | -13.7 | 4.1 | -10.7 | 20.4 | . | 78.3* | 13.2 | 2.5
C#CCOCCOCCOCCNc1nc(N2CCN(C(=O)CCCCCCCCCCNC(=O)[C@@H](CCC(=O)O)n3cc(CCCCCN)nn3)CC2)nc(N2CCN(C(=O)CCCCCCCCCCNC(=O)[C@H](CO)n3cc(CCCCCN)nn3)CC2)n1 | . | 3.9 | -0.7 | . | . | 37.1* | -6.7 | -8.1
COc1cccc(NC(=O)Nc2cc(C(=O)O)ccc2C)c1 | -2.5 | -0.5 | -2.8 | -2.7 | -0.8 | 5.1 | . | .
CN(C)c1ccc(N/C=C/C(=O)c2ccco2)cc1 | -13.5 | 15.4 | -1.3 | 24.6 | . | 91.1* | -0.3 | -3.8
c1ccc(Cc2nn3c(COc4ccccc4)nnc3s2)cc1 | -18.7 | -1.3 | -1.4 | -2.7 | . | 3.4 | . | .
O=C(NCC[C@@H]1CC[C@H](NC(=O)C2CC2)[C@@H](CO)O1)Nc1ccc(Cl)cc1 | . | . | . | . | 0.1 | . | . | .
COc1cc(/C=C/C(=O)/C=C(O)/C=C/c2ccc(O)c(OC)c2)ccc1O | . | . | 26.8* | . | -0.3 | 33.6* | 14.2 | -8.4
SMILES | DNA FID counter | EBNA-1 inhibitor | GRIN3A LBD mod | NS3 helicase inh | FGF22 binding | ZTA counter | Zta DNA confirm | EBNA1 counter
CC1CCCC(NC(=O)COC(=O)c2cccc(S(=O)(=O)N3CCCCC3)c2)C1C (configuration not stated) | . | . | 1.7 | . | 0.3 | 40.8* | 0.3 | 7.6
COCC1CCCCN1C(=O)c1ccc2nc(Cc3ccc(OC)c(OC)c3)oc2c1 (configuration not stated) | -52.5 | 10.0 | 0.9 | 2.5 | -0.3 | 34.7* | -5.6 | -3.1
CC(C)NC(=O)Nc1ccc2c(c1)C(=O)N([C@@H](C)CO)C[C@@H](C)[C@H](CN(C)Cc1ccncc1)OCCCC[C@H](C)O2 | . | . | . | . | 0.0 | . | . | .
CCS(=O)(=O)N1CCCCN2[C@@H](CO)[C@@H](c3ccc(C4=CCCC4)cc3)[C@@H]2C1 | . | . | . | . | 0.9 | . | . | .
C[C@H]1CN([C@@H](C)CO)C(=O)c2cc(NC(=O)CCC(F)(F)F)ccc2O[C@@H]1CN(C)C(=O)Nc1ccc(F)cc1 | . | . | . | . | -0.2 | . | . | .
O=C(c1cccnc1)N1C[C@H]2[C@@H](c3ccccc31)[C@H](CO)N2Cc1ccc2c(c1)OCO2 | . | . | . | . | -0.1 | . | . | .
O=C(CSc1nc2ccccc2o1)Nc1nc2ccc(Br)cc2s1 | 1.4 | -0.2 | 0.9 | 4.3 | . | 5.7 | . | .
O=C(CCN1CCCCC1)c1ccccc1 | 0.6 | 6.8 | -12.7 | -10.9 | -0.2 | -10.0 | . | .
O=C(CCO)c1ccc(O)cc1 | -4.8 | 5.4 | -0.7 | 8.0 | 0.3 | 1.9 | . | .
Cc1ccc(-n2[nH]c(C)c(C=Nc3ccc(S(=O)(=O)Nc4nccs4)cc3)c2=O)cc1 | -4.6 | 10.7 | . | 11.0 | . | -1.4 | . | .
CO[C@H]1CN(C)C(=O)c2cc(NS(=O)(=O)c3ccccc3C)ccc2OC[C@@H](C)N(C)C[C@H]1C | . | . | . | . | 0.1 | . | . | .
Nc1ccc(N2CCOCC2)c2nonc12 | 9.2 | -2.9 | -0.7 | 4.8 | 0.1 | 54.9* | 1.6 | 7.1
COc1ccc(C2=[N+](C)CCn3cccc32)c(OC)c1 | 3.5 | 11.8 | -1.8 | 2.9 | . | 33.4* | 0.5 | 1.3
